# Laboratory results: ChEMBL document CHEMBL1150418, “Discovery of potent furan piperazine sodium channel blockers for treatment of neuropathic pain” (Bioorg Med Chem, 2008)
# Assays:
# [1] = target: T1, Sodium channel protein type 10 subunit alpha (Homo sapiens, UniProt Q9Y5Y9); experiment: Inhibition of human recombinant Nav1.8 channel expressed in HEK293 cells at 0.1 uM by whole cell voltage clamp technique; assay type: cell-based
# How it was run: (§1)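 HEK293 cells stably expressing recombinant human sodium channels, grown in high-glucose DMEM, 10% FBS, 2 mM sodium pyruvate, G418. Whole-cell voltage clamp; pipettes 0.8–2.5 MΩ; internal (mM) 135 CsF, 10 CsCl, 5 EGTA, 5 NaCl, 10 HEPES, pH 7.3 with CsOH. Holding pre-pulse set at midpoint of steady-state inactivation for each subtype.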
# Target sequence in this assay (Q9Y5Y9 whole entry, looked up): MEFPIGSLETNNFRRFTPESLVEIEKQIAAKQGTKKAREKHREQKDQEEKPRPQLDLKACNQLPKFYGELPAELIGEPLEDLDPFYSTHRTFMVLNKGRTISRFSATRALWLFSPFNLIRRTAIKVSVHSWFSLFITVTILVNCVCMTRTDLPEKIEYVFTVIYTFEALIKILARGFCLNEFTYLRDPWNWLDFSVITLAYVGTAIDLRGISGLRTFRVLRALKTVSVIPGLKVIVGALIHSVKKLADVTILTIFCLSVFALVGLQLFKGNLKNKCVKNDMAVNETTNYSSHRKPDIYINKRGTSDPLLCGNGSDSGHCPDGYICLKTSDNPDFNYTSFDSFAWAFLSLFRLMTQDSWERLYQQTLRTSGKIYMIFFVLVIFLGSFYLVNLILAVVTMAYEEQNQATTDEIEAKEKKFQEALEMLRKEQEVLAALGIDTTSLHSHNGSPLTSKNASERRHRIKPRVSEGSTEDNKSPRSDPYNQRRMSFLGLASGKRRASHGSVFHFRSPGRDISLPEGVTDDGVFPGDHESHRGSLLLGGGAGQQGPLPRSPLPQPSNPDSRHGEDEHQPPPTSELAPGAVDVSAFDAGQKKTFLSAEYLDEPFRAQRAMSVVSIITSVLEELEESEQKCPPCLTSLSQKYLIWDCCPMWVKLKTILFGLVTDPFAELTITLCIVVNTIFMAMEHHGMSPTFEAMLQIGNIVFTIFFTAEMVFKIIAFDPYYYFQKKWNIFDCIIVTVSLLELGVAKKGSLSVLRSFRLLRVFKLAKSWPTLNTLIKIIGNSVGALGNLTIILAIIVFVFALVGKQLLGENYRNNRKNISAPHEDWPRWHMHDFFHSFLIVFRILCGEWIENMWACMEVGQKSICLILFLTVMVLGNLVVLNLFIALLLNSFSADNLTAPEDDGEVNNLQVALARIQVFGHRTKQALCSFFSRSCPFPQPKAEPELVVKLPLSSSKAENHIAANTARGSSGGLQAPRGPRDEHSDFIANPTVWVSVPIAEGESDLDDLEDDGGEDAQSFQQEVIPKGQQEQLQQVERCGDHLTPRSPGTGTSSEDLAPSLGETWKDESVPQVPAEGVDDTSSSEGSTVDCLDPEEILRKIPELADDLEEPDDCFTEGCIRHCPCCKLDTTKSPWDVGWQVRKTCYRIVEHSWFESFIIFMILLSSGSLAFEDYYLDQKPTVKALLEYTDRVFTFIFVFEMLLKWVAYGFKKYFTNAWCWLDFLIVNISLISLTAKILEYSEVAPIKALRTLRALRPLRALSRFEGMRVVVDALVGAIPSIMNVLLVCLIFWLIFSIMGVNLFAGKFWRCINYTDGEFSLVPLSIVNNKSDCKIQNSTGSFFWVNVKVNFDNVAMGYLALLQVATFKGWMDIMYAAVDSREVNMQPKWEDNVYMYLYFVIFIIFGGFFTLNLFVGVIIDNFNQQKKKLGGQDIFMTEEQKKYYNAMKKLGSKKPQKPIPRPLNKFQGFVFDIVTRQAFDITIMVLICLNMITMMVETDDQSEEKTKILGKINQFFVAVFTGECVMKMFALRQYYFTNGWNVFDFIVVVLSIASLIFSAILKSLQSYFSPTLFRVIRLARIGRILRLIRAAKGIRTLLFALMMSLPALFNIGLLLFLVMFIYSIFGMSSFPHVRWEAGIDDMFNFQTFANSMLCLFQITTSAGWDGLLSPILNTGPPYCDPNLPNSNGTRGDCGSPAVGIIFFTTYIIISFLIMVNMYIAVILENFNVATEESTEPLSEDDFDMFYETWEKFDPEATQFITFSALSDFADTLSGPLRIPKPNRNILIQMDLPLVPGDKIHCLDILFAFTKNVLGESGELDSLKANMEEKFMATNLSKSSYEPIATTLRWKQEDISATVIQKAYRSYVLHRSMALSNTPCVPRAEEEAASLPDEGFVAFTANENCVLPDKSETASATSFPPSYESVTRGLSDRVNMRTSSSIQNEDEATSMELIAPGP
# [2] = target: Sodium channel protein type 10 subunit alpha (Rattus norvegicus) (UniProt Q62968); experiment: Blockade of Nav1.8 channel in rat dorsal root ganglion neurons assessed as inhibition of TTX-R current at 1 uM by whole cell patch clamp technique; assay type: tissue-based
# How it was run: (§2)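 Whole-cell voltage clamp of TTX-resistant currents in dissociated rat DRG neurons. Pipette (mM): CsF 135, NaCl 5, CsCl 10, EGTA 5, HEPES 10, pH 7.2. Bath (mM): NaCl 22, choline Cl 110, CaCl2 1.8, MgCl2 0.8, HEPES 10, glucose 5, pH 7.4. Inactivated-state protocol with pre-pulse at V1/2 (−40 mV). Mean ± SEM of two to six determinations.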
# [3] = target: T1, Sodium channel protein type 10 subunit alpha; experiment: Inhibition of human recombinant Nav1.8 channel expressed in HEK293 cells at 1 uM by whole cell voltage clamp technique; assay type: cell-based; how it was run: as §1
# Target sequence in this assay (Q9Y5Y9 whole entry, looked up): as above
# [4] = target: Sodium channel protein type 10 subunit alpha (Rattus norvegicus) (UniProt Q62968); experiment: Blockade of Nav1.8 channel in rat dorsal root ganglion neurons assessed as inhibition of TTX-R current at 0.3 uM by whole cell patch clamp technique; assay type: tissue-based; how it was run: as §2
# [5] = Oral bioavailability in Sprague-Dawley rat at 10 mg/kg; assay type: ADME, organism-based; settings: in vivo
# How it was run: (§3)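 Rat pharmacokinetics after administration at 10 mg/kg in 10% DMSO/PEG400.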
# [6] = target: Sodium channel protein type 2 subunit alpha (Homo sapiens, UniProt Q99250); experiment: Inhibition of human recombinant Nav1.2 channel expressed in HEK293 cells by whole cell voltage clamp technique; assay type: cell-based
# Sodium channel protein type 2 subunit alpha, sequence (Q99250 whole entry): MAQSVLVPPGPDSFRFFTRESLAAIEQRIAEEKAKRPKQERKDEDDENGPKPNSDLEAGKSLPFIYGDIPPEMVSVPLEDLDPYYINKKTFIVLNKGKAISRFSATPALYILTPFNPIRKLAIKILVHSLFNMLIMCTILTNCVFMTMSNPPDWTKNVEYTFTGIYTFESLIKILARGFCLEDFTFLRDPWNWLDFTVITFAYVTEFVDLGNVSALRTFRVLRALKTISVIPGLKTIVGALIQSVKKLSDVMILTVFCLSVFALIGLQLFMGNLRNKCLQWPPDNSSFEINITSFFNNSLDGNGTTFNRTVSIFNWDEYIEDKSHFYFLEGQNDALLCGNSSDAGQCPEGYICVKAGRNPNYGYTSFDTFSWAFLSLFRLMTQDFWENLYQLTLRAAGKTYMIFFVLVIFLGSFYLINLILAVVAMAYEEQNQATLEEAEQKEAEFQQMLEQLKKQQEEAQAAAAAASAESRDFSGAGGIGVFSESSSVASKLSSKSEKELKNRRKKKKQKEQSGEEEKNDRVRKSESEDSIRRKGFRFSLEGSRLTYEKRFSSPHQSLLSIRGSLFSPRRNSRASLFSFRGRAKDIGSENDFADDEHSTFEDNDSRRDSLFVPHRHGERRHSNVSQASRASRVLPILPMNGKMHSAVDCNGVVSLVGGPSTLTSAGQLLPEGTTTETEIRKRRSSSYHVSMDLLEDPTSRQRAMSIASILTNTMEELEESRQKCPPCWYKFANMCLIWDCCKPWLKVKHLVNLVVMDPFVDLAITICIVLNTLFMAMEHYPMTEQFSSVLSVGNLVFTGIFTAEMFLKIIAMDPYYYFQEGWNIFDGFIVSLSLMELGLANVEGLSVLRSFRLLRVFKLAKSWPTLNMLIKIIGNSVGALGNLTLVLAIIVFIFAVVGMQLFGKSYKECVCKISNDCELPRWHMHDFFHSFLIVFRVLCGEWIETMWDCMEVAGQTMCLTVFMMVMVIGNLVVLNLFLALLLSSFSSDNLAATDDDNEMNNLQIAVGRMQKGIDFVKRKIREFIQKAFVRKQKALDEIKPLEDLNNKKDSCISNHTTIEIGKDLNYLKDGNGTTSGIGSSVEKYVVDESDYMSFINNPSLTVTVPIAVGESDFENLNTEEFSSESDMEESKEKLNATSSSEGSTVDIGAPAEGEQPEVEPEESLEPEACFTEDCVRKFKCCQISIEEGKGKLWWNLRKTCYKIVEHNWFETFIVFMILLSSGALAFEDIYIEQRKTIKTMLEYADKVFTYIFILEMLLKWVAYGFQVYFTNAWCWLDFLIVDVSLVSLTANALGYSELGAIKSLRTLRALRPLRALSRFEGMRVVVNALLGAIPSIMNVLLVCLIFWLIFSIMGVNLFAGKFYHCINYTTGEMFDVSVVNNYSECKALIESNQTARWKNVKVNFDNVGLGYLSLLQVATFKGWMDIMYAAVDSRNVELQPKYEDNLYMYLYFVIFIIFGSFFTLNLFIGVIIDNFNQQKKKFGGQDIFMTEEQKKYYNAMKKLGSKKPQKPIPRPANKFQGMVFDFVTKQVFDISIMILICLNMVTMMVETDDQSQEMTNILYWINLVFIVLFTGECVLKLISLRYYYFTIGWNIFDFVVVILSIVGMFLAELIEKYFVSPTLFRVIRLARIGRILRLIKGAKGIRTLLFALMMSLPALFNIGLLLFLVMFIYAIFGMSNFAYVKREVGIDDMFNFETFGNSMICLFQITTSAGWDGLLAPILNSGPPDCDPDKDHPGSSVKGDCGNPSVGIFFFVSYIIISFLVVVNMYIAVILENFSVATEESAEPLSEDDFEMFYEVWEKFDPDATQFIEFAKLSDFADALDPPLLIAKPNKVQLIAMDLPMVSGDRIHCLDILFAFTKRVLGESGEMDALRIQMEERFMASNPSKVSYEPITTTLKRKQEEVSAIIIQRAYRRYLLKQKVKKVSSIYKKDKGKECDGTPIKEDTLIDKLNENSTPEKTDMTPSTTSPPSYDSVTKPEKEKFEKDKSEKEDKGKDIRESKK
# How it was run: (§4)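 HEK293 cells stably expressing recombinant human sodium channels, grown in high-glucose DMEM, 10% FBS, 2 mM sodium pyruvate, G418. Holding pre-pulse set at midpoint of steady-state inactivation for each subtype.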
# [7] = Cmax in Sprague-Dawley rat at 10 mg/kg, po; assay type: ADME, organism-based; parameters: dose 10 mg/kg, route oral; settings: in vivo; how it was run: as §3
# [8] = target: Sodium channel protein type 5 subunit alpha (Homo sapiens, UniProt Q14524); experiment: Inhibition of human recombinant Nav1.5 channel expressed in HEK293 cells by whole cell voltage clamp technique; assay type: cell-based; how it was run: as §4
# Rattus norvegicus [9] = experiment: Analgesic activity in po dosed Sprague-Dawley rat by edge test; assay type: functional
# How it was run: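 Balance test: rats placed on 0.5-cm-thick edges of a 40 × 40 × 36 cm plexiglass box, must pull up onto the edge and avoid falling; cut-off 2 min. Groups of at least six rats.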
# [10] = Ratio of drug level in brain to plasma in Sprague-Dawley rat; assay type: ADME; settings: for Kp: Sprague-Dawley, brain and plasma
# [11] = target: T2, 5-hydroxytryptamine receptor 1A (Homo sapiens) (UniProt P08908); experiment: Binding affinity to 5HT1A receptor at 10 uM
# T2 sequence (whole entry): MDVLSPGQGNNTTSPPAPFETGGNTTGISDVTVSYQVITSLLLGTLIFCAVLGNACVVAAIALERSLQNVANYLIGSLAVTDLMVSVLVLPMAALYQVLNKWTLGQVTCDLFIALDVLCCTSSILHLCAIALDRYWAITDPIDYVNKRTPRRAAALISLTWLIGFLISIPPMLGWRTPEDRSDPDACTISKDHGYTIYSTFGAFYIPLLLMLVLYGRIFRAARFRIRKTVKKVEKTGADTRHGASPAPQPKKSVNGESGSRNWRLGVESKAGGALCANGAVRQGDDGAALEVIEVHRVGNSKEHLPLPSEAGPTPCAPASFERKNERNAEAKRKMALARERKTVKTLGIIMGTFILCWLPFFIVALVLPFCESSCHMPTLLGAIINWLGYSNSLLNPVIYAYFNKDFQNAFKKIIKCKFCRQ
# Rattus norvegicus [12] = experiment: Analgesic activity in po dosed Sprague-Dawley rat assessed as attenuation of mechanical allodynia in chung model of neuropathic pain; assay type: functional
# [13] = target: T1, Sodium channel protein type 10 subunit alpha; experiment: Inhibition of human recombinant Nav1.8 channel expressed in HEK293 cells by whole cell voltage clamp technique; assay type: cell-based; how it was run: as §1
# Target sequence in this assay (Q9Y5Y9 whole entry): as the sequence (Q9Y5Y9 whole entry, looked up) above
# Rattus norvegicus [14] = experiment: Analgesic activity in po dosed Sprague-Dawley rat by rotarod test; assay type: functional
# How it was run: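 Accelerating rotorod: after 30-min acclimation, rats placed on 9-cm rod ramping 0–20 rpm over 60 s; latency to fall recorded, maximum 60 s; three training sessions per rat. Groups of at least six rats; mean ± SEM.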
# [15] = target: Sodium channel protein type 10 subunit alpha (Mus musculus, UniProt Q6QIY3); experiment: Inhibition of mouse recombinant Nav1.8 channel expressed in HEK293 cells by isotopic efflux assay; assay type: cell-based
# [16] = target: Sodium channel protein type 10 subunit alpha (Rattus norvegicus, UniProt Q62968); experiment: Blockade of Nav1.8 channel in rat dorsal root ganglion neurons assessed as inhibition of TTX-R current by whole cell patch clamp technique; assay type: tissue-based; how it was run: as §2
# [17] = Plasma clearance in Sprague-Dawley rat at 10 mg/kg; assay type: ADME, organism-based; parameters: dose 10 mg/kg; how it was run: as §3
# [18] = Volume of distribution at steady state in Sprague-Dawley rat at 10 mg/kg; assay type: ADME, organism-based; parameters: dose 10 mg/kg; settings: in vivo, read-out: Vdss; how it was run: as §3
# Rattus norvegicus [19] = experiment: Effect on locomotor activity in po dosed Sprague-Dawley rat; assay type: functional
# How it was run: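 Open-field locomotor activity recorded with photobeam activity monitors during the light cycle; groups of at least six rats, mean ± SEM.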
# [20] = target: 5-hydroxytryptamine receptor 1B (Homo sapiens) (UniProt P28222); experiment: Binding affinity to 5HT1B receptor at 10 uM
# 5-hydroxytryptamine receptor 1B (Homo sapiens), sequence (P28222 whole entry): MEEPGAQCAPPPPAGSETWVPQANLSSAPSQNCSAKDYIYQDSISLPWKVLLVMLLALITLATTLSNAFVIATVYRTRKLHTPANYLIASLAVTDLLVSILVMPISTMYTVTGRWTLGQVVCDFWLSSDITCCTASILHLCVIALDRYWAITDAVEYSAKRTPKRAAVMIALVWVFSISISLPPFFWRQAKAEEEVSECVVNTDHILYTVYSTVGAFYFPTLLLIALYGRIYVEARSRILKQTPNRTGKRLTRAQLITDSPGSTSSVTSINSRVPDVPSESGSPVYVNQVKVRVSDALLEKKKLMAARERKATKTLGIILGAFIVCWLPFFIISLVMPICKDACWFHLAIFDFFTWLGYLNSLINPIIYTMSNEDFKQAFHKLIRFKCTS
# [21] = target: T1, Sodium channel protein type 10 subunit alpha; experiment: Inhibition of human recombinant Nav1.8 channel expressed in HEK293 cells at 0.3 uM by whole cell voltage clamp technique; assay type: cell-based; how it was run: as §1
# Target sequence in this assay (Q9Y5Y9 whole entry, looked up): as the sequence (Q9Y5Y9 whole entry, looked up) above
# [22] = target: T1, Sodium channel protein type 10 subunit alpha; experiment: Inhibition of human recombinant Nav1.8 channel expressed in HEK293 cells at 0.03 uM by whole cell voltage clamp technique; assay type: cell-based; how it was run: as §1
# Target sequence in this assay (Q9Y5Y9 whole entry, looked up): as above
# [23] = target: Sodium channel protein type 10 subunit alpha (Rattus norvegicus) (UniProt Q62968); experiment: Blockade of Nav1.8 channel in rat dorsal root ganglion neurons assessed as inhibition of TTX-R current at 0.1 uM by whole cell patch clamp technique; assay type: tissue-based; how it was run: as §2
# Rattus norvegicus [24] = experiment: Analgesic activity in ip dosed Sprague-Dawley rat by rotarod test
# Rattus norvegicus [25] = experiment: Effect on locomotor activity in ip dosed Sprague-Dawley rat
# Rattus norvegicus [26] = experiment: Analgesic activity in ip dosed Sprague-Dawley rat assessed as attenuation of mechanical allodynia in chung model of neuropathic pain
# [27] = target: Sodium channel protein type 10 subunit alpha (Rattus norvegicus) (UniProt Q62968); experiment: Blockade of Nav1.8 channel in rat dorsal root ganglion neurons assessed as inhibition of TTX-R current at 10 uM by whole cell patch clamp technique; assay type: tissue-based; how it was run: as §2
# [28] = target: Sodium channel protein type 10 subunit alpha (Rattus norvegicus) (UniProt Q62968); experiment: Blockade of Nav1.8 channel in rat dorsal root ganglion neurons assessed as inhibition of TTX-R current at 3 uM by whole cell patch clamp technique; assay type: tissue-based; how it was run: as §2
smiles,measurement,setting,value
O=C(c1ccc(-c2ccc(Oc3ccccc3)cc2)o1)N1CCNCC1,inhibition,[1],39%
same,inhibition,[2],56%
same,inhibition,[3],93%
O=C(c1ccc(-c2ccc(Cl)cc2)o1)N1CCNCC1,inhibition,[4],41%
same,bioavailability,[5],42%
same,IC50,[6],1100 nM
same,Cmax,[7],130 ng/mL
same,IC50,[8],4.6 µM
same,ED50,Rattus norvegicus [9],> 300 µmol/kg
same,Kp,[10],9
same,Activity,[11],60%
same,ED50,Rattus norvegicus [12],24 µmol/kg
same,IC50,[13],280 nM
same,ED50,Rattus norvegicus [14],> 300 µmol/kg
same,IC50,[15],2900 nM
same,IC50,[16],0.43 µM
same,clearance,[17],350 mL/min/kg
same,Vd,[18],24 L/kg
same,ED50,Rattus norvegicus [19],> 300 µmol/kg
same,Activity,[20],86%
same,inhibition,[21],55%
O=C(c1ccc(-c2ccc(Cl)cc2)o1)N1CCN(C2CCCCC2)CC1,inhibition,[4],50%
same,bioavailability,[5],48%
same,IC50,[6],350 nM
same,Cmax,[7],470 ng/mL
same,IC50,[8],2.3 µM
same,ED50,Rattus norvegicus [9],> 300 µmol/kg
same,Kp,[10],9
same,ED50,Rattus norvegicus [12],37 µmol/kg
same,IC50,[13],300 nM
same,ED50,Rattus norvegicus [14],> 300 µmol/kg
same,IC50,[15],1000 nM
same,IC50,[16],0.39 µM
same,clearance,[17],45 mL/min/kg
same,Vd,[18],7.8 L/kg
same,ED50,Rattus norvegicus [19],> 300 µmol/kg
same,inhibition,[21],58%
O=C(NCCCN1CCCCC1)c1ccc(-c2ccc(Cl)cc2)o1,inhibition,[4],52%
same,IC50,[15],1600 nM
O=C(c1ccc(-c2ccc(Cl)cc2Cl)o1)N1CCN(C2CCCCC2)CC1,inhibition,[21],12%
O=C(c1ccc(-c2ccc(Oc3ccccc3)cc2)o1)N1CCN(C2CCCCC2)CC1,inhibition,[22],68%
same,inhibition,[2],67%
same,inhibition,[21],93%
O=C(c1ccc(-c2ccc(Cl)cc2)o1)N1CCN(c2cccc(C(F)(F)F)c2)CC1,IC50,[15],14000 nM
CN1CCN(C(=O)c2ccc(-c3ccc(C(C)(C)C)cc3)o2)CC1,inhibition,[2],55%
same,inhibition,[21],32%
CN(C)c1ccc(-c2ccc(C(=O)N3CCN(C4CCCCC4)CC3)o2)cc1,inhibition,[3],65%
O=C(NCCN1CCCCC1)c1ccc(-c2ccc(Cl)cc2)o1,inhibition,[4],59%
same,inhibition,[1],29%
same,IC50,[15],900 nM
CN1CCN(C(=O)c2ccc(-c3ccc(Oc4ccccc4)cc3)o2)CC1,inhibition,[1],35%
same,inhibition,[2],90%
same,inhibition,[23],55%
same,inhibition,[21],87%
O=C(c1ccc(-c2ccc(Cl)cc2)o1)N1CCOCC1,IC50,[15],32000 nM
Cc1cccc(C)c1OCC(C)N (centres undefined) [MEXILETINE],IC50,[6],2900 nM
same,ED50,Rattus norvegicus [24],> 140 µmol/kg
same,Kp,[10],1.4
same,IC50,[13],56000 nM
same,IC50,[16],31 µM
same,ED50,Rattus norvegicus [25],45 µmol/kg
same,ED50,Rattus norvegicus [26],102 µmol/kg
O=C(c1ccc(-c2cccc(Cl)c2)o1)N1CCN(C2CCCCC2)CC1,inhibition,[1],22%
same,inhibition,[3],80%
CC(C)(C)c1ccc(-c2ccc(C(=O)N3CCNCC3)o2)cc1,inhibition,[1],44%
same,inhibition,[3],85%
same,inhibition,[27],86%
CN1CCN(C(=O)c2ccc(-c3ccc(Cl)cc3)o2)CC1,inhibition,[28],31%
same,IC50,[15],9900 nM
O=C(c1ccc(-c2ccc(OC(F)(F)F)cc2)o1)N1CCN(C2CCCCC2)CC1,inhibition,[1],42%
same,inhibition,[21],89%
Nc1nnc(-c2cccc(Cl)c2Cl)c(N)n1 [LAMOTRIGINE],bioavailability,[5],79%
same,IC50,[6],10000 nM
same,Cmax,[7],3500 ng/mL
same,IC50,[8],62 µM
same,ED50,Rattus norvegicus [9],> 390 µmol/kg
same,Ratio,[10]; brain,26
same,ED50,Rattus norvegicus [12],47 µmol/kg
same,IC50,[13],96000 nM
same,ED50,Rattus norvegicus [14],> 390 µmol/kg
same,IC50,[16],25 µM
same,clearance,[17],1 mL/min/kg
same,Vd,[18],0.98 L/kg
same,ED50,Rattus norvegicus [19],> 390 µmol/kg
C[C@@H](NC(=O)c1ccc(-c2ccc(Cl)cc2)o1)C(=O)N1CCN(CCCOc2ccc(C(=O)C3CC3)cc2)CC1,IC50,[13],1000 nM
CN1CCC(NC(=O)c2ccc(-c3ccc(Cl)cc3)o2)CC1,inhibition,[4],51%
same,IC50,[15],1900 nM
CN(C)CC(C)(C)CNC(=O)c1ccc(-c2ccc(Cl)cc2)o1,inhibition,[4],65%
same,IC50,[15],2400 nM
